Where two headings read alike, the source gives them in different places.

What is called EC50 is the concentration that produces a half-maximal response. High values mean weaker potency, low ones greater potency.

For assay [1], the target named is T1, SNAP-mGluR3 (Rattus norvegicus, UniProt P31422). Description: GIRK current, whole-cell patch clamp. It is filed as cell-based. Conditions: GIRK1-F137S co-expressed. A general note: The patch-clamp technique gives a direct electrical read-out from membranes.
Assay [2] addresses T1, SNAP-mGluR3. Description: GIRK current, whole-cell patch clamp. It is filed as cell-based. In outline: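 Cells grown in DMEM with 10% FBS at 37 °C/5% CO2, seeded on poly-L-lysine-coated glass coverslips, and co-transfected (Lipofectamine 2000) with receptor, GIRK1-F137S homotetramer and tdTomato. Medium was switched at 6 h to 5 µM LY341495. Whole-cell voltage clamp at −60 mV 24–36 h post-transfection. Log EC50 of point mutants versus WT compared by extra sum-of-squares F-test.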

T1 sequence (P31422 23-879): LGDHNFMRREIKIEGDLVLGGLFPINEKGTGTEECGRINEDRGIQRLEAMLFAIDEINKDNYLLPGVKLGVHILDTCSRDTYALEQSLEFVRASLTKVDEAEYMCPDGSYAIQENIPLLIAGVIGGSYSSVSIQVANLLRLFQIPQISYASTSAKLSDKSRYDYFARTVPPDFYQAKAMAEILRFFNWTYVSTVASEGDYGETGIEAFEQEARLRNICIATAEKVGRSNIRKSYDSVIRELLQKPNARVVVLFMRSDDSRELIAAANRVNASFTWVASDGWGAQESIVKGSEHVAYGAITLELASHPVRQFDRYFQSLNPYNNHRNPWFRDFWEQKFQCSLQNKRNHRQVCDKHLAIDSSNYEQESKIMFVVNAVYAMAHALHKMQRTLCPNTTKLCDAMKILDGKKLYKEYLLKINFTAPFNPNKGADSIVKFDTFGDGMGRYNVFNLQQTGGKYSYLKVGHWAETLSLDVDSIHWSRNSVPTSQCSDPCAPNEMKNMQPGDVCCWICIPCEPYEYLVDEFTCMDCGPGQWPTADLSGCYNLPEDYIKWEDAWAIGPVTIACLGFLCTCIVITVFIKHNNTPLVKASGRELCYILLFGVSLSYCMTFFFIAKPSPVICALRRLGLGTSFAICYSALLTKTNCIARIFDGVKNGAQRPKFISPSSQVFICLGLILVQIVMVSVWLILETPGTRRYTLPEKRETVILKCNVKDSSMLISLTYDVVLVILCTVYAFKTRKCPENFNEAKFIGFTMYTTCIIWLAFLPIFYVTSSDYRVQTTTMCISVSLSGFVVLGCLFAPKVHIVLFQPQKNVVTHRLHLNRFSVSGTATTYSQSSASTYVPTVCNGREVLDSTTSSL

As to `N[C@H](C(=O)O)C1[C@@H](C(=O)O)[C@@H]1C(=O)O` (stereo partly shown) [DCG-IV], at SNAP-mGluR3 [1] (orthosteric partial agonist), the EC50 result is given as “All three agonists produced dose-dependent, reversible GIRK currents”. Consider `N[C@@]1(C(=O)O)CO[C@H]2[C@H](C(=O)O)[C@H]21` [LY379268], for which the concentration for a half-maximal effect (EC50) result on SNAP-mGluR3 [1] (orthosteric agonist) was “All three agonists produced dose-dependent, reversible GIRK currents”. `COc1ccc(C(=O)O)cc1OC[C@H](C)COc1ccc(C(=O)CC(C)(C)C)c(O)c1C` [VU6023326, (R)−3-(3-(4-(3,3-dimethylbutanoyl)−3-hydroxy-2-methylphenoxy)−2-methyl-propoxy)−4-methoxybenzoic acid] showed a 50% effective concentration (EC50) on SNAP-mGluR3 [2] of 7.94 nM. In other words, the single-digit nanomolar range. Take `N[C@@H](CCC(=O)O)C(=O)O` [glutamate]: the EC50 entry at SNAP-mGluR3 [1] (orthosteric agonist) is recorded as “All three agonists produced dose-dependent, reversible GIRK currents”.

These data come from publication PMC11294631 (Nature Communications, 2024).
